Compound activity deposited in PubChem BioAssay by Sanford-Burnham Center for Chemical Genomics.
Sampled rows, rich in hits. Any-hit rate of the full collection: about 1.5%.
CCR6 antagonist = antagonists of human CCR6 receptor | P51684 | CHO-K1 CCR6 PathHunter beta-arrestin, luminescence, CCL20-stimulated | inhibition, % at 20 µM | 340,000 compounds, 0.49% hits | AID 493098;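 active means compounds whose inhibition of the agonist-driven luminescence signal at 20 µM reaches about 50%, limit read from the data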;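 further: cells stimulated with CCL20 at 14 nM final; plate controls were DMSO with CCL20 for no effect and DMSO without agonist for full effect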
CXCR6 block = blocks human CXCR6 beta-arrestin recruitment | inhibition, % at 20 µM | 360,000 compounds, 0.36% hits | O00574 | CHO-K1 PathHunter CXCR6 beta-arrestin, luminescence; in the data active means inhibition above about 34%, passing the limit was not always enough;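 further: antagonist mode with CXCL16 agonist at 10 nM final; 0% = 10 nM CXCL16 with DMSO and 100% = unstimulated wells without agonist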
EBI2 antag = antagonists of human EBI2 receptor. P32249. EBI2 beta-arrestin recruitment, luminescence, 7a,25-OHC stimulated. inhibition, % at 5 µM. 360,000 compounds, 0.81% hits; in the data active means inhibition above about 38%;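 further: enzyme fragment complementation signal reports receptor beta-arrestin coupling in cells; 0% = agonist plus DMSO wells and 100% = wells without agonist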
Target sequence (P32249 whole entry, looked up, the tested form may be a part): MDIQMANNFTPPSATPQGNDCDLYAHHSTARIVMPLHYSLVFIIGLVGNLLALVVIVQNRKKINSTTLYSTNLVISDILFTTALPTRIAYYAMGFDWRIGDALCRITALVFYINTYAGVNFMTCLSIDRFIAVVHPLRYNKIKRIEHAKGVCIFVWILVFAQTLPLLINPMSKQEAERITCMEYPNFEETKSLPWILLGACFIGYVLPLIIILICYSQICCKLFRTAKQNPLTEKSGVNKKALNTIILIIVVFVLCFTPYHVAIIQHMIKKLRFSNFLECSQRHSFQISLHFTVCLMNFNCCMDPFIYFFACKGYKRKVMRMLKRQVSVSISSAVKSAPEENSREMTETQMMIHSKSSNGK
APJ antagonist = APJ receptor antagonism; CHO-K1 APJ beta-arrestin complementation, luminescence; AID 2521; P35414; inhibition, % at 20 µM; 330,000 compounds, 0.32% hits;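 active means inhibition above about 40% at 20 µM, limit read from the data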;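 further: cells challenged with 10 nM apelin-13 agonist together with compound; plate controls were apelin-13 plus DMSO wells for no effect and DMSO wells lacking apelin-13 for full effect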
Target sequence (P35414 whole entry, looked up): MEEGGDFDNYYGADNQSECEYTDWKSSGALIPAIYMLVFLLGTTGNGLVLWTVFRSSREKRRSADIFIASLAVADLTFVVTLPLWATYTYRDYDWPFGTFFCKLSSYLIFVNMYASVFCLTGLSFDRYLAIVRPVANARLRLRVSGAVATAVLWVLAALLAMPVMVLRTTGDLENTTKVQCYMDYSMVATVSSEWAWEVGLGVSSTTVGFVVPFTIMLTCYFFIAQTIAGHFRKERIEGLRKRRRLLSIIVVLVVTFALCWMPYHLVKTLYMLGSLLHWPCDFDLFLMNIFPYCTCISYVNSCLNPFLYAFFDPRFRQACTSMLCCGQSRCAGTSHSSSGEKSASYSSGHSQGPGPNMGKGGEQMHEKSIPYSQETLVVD
APJ agonist = APJ receptor agonism. P35414. CHO-K1 APJ PathHunter beta-arrestin, luminescence; 0% DMSO wells, 100% apelin. activation, % at 20 µM. 330,000 compounds, 0.11% hits;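 active means activation more than six SD over the plate average, tested at 20 µM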;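 further: 0% = DMSO alone and 100% = apelin-13 at 10 nM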
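Assay system: CHO-K1 APJ beta-arrestin complementation cell line / Compound: single test compound dose, 20 µM final, 1% DMSO / Times: overnight seeding, 90 min compound at 25 °C, 1 h detection / Technique: beta-gal luminescence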
APJ antag conf = confirmation of human APJ apelin receptor antagonists; shares compounds with APJ antagonist; APJ beta-arrestin recruitment, luminescence, antagonist mode; inhibition, % at 20 µM; 950 compounds, 66% hits; AID 2766; in the data active means inhibition above about 50%
CXCR6 antag conf = confirmation of human CXCR6 receptor antagonists | shares compounds with CXCR6 block | CHO-K1 CXCR6 PathHunter beta-arrestin, luminescence | inhibition, % at 20 µM | 700 compounds, 65% hits | AID 602409;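 active means mean inhibition over four retests above 40%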;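 further: receptor stimulated with 10 nM CXCL16 agonist; beta-galactosidase fragment complementation upon beta-arrestin recruitment to receptor; plate controls were CXCL16 plus DMSO for no effect and DMSO without CXCL16 for full effect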
EBI2 conf = EBI2 (human) antagonism, single concentration confirmation; 2,400 compounds, 29% hits; AID 651997; inhibition, % at 5 µM; EBI2 beta-arrestin luminescence, 7a,25-OHC antagonism; shares compounds with EBI2 antag;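 active means inhibition of at least 50%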
EBI2 ag = activates EBI2, counter-screen for EBI2 antagonists | shares compounds with EBI2 antag | activation, % at 5 µM | EBI2-expressing cells, agonist mode, luminescence, 60 min; 0% vehicle, 100% 7α,25-dihydroxycholesterol control | 2,400 tested, under 10 active | AID 652000;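 active means activation of at least 50%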
bGal counter = beta-galactosidase inhibition counter-screen; shares compounds with EBI2 antag; AID 652176; 2,400 compounds, 1% hits; inhibition, % at 5 µM; purified beta-galactosidase, luminescent Galacton Star, 15 min;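 active means replicate-average signal at least 3 plate SD below neutral wells, shown as high inhibition, flagging enzyme-inhibiting false positives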;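 further: 0% = DMSO wells with enzyme and 100% = wells lacking enzyme; higher means stronger loss of beta-gal luminescence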
The depositor's hits bear a star; x = no result shown.

SMILES	CCR6 antagonist	CXCR6 block	EBI2 antag	APJ antagonist	APJ agonist	CXCR6 antag conf	others
COc1ccc(CN2CCC2(C)C(=O)NCCc2c[nH]c3ccccc23)c2ccccc12 (stereo not given)	x	-5.7	-1.1	x	x	x
COc1cccc(NC(=O)Nc2ccc3nc(C)c(C)nc3c2)c1	2.5	1.4	5.5	2.8	2.4	x
CCc1cc(CNC(=O)C2CCC(=O)N(Cc3ccccc3F)C2)on1 (stereo not given)	x	-2.8	-2.9	x	x	x
COCc1cc(=O)[nH]c(Nc2nc3ccc(C)cc3o2)n1	40.7	46.0*	4.8	52.3*	-9.4	47.2*	APJ antag conf=53.8*
CC(C)Cc1nc2oc3c(Cl)ncnc3c2c2c1CCC2	22.7	14.8	48.3*	40.8*	-2.1	x	APJ antag conf=86.4*
O=C(Nc1nnc([C@@H]2C[C@H](O)[C@@H](CO)O2)s1)c1cccc(OC(F)(F)F)c1	x	1.3	-5.0	x	x	x
CC(=O)N1CCC2(CC1)CC(=O)c1cc(OCC(=O)N3CCCC3)ccc1O2	5.9	5.9	3.3	13.8	-0.2	x
COc1ccc(NC(=O)C2CCCN2C(=O)Nc2ccccc2)cc1OC (stereo not given)	1.3	-3.9	-8.2	-0.8	-7.8	x
O=C(CN1C(=O)C2C3CCC(C3)C2C1=O)OCC(=O)c1cccc([N+](=O)[O-])c1 (stereo not given)	61.8*	37.0	22.1	60.8*	-11.8	x	APJ antag conf=88.9*
Cc1cccc(OCCOC(=O)C2CCN(S(=O)(=O)c3ccc(C)c(C)c3)CC2)c1	26.4	12.9	22.4	-12.6	-0.6	x
O=C(OCC(=O)c1ccc(Cl)cc1Cl)c1ccccn1	47.6	26.1	10.4	61.8*	-10.2	x	APJ antag conf=88.7*
C/C(=N\NC(=O)COc1ccccc1-c1ccccc1)c1ccccn1	89.2*	66.4*	62.0*	61.7*	-9.9	102.3*	APJ antag conf=88.2*;EBI2 conf=71.4*;EBI2 ag=-1.5;bGal counter=5.4
O=C(CCN1C(=O)C2C3CC(C(Br)C3Br)C2C1=O)OCC(=O)c1cccc([N+](=O)[O-])c1 (stereo not given)	55.3*	28.2	11.8	59.3*	-13.5	x	APJ antag conf=99.6*
Cn1c(=O)c2c([nH]c(=S)n2Cc2ccc(Cl)cc2)n(C)c1=O	-4.4	5.2	-7.7	7.9	1.7	x
C=C1C(=O)[C@]23C[C@H]1CCC2[C@@]1(C)C(C[C@@H]3O)[C@](C)(C(=O)OC)CC[C@@H]1OC(C)=O (stereo not given in full)	x	68.9*	80.5*	x	x	88.8*
CCC1=NN(C(=O)c2ccc(Br)cc2)C(O)(c2ccccc2)C1 (stereo not given)	73.4*	48.1*	15.6	30.4	-5.0	33.6
O=[N+]([O-])c1ccc(N=Nc2ncc[nH]2)cc1	67.8*	51.6*	31.3	41.1*	-8.2	x	APJ antag conf=88.4*
Cc1cc(NC(=O)CS(=O)c2cn(Cc3cccc(Cl)c3)c3ccccc23)no1 (stereo not given)	x	0.7	6.8	x	x	x
O=C(NC(=S)N1CCN(c2ccc(C(F)(F)F)cc2[N+](=O)[O-])CC1)c1cccs1	x	52.4*	6.6	22.1	0.4	56.2*
CCOC(=O)C1C(C)N=C2SCC(=O)N2C1c1cccc(Br)c1 (stereo not given)	22.7	-2.2	38.0*	41.1*	-6.4	x	APJ antag conf=32.9;EBI2 conf=-5.8;EBI2 ag=-0.6;bGal counter=-11.3
COc1ccc(CNC(=O)Cn2ccc3cc(S(=O)(=O)N4CCCC4)ccc32)cc1OC	7.1	-0.6	1.7	3.7	3.1	x
COc1ccc(C(=O)N/C(N)=N/c2nc3ccccc3o2)cc1	-8.1	-8.7	9.9	5.9	-0.6	x
Cc1ccc(C(=O)CNc2ccc(Br)cc2)cc1	56.1*	39.2	73.5*	84.5*	-16.2	x	APJ antag conf=102.4*;EBI2 conf=65.7*;EBI2 ag=-3.8;bGal counter=3.7
Cc1ccc2nc3sc(C(=O)N4CCCc5ccccc54)c(N)c3cc2c1	18.8	-3.4	53.8*	75.9*	-13.3	x	APJ antag conf=-8.2;EBI2 conf=54.9*;EBI2 ag=-0.1;bGal counter=10.3
O=C(c1cccc(C(=O)N2CCN(c3ccccc3F)CC2)c1)N1CCN(c2ccccc2F)CC1	-2.8	6.0	-2.9	-14.2	4.0	x
SMILES	CCR6 antagonist	CXCR6 block	EBI2 antag	APJ antagonist	APJ agonist	CXCR6 antag conf	others
CCOc1cc(/C=N/Nc2nc(C)cc(=O)[nH]2)ccc1O	2.0	-7.8	-0.3	-13.4	-4.2	x
Cc1ccccc1OCC(=O)OCC(=O)NC1CCCCCC1	6.0	-9.8	7.3	-55.8	-1.9	x
COc1cc(NS(=O)(=O)c2ccc(NC(=S)NC(=O)C3CCCC3)cc2)nc(OC)n1	-3.2	5.2	-3.3	50.3*	-1.9	x	APJ antag conf=87.3*
O=[N+]([O-])c1ccc(NN=Cc2ccccc2O)nc1	x	22.2	15.5	x	x	x
COc1ccc(OC)c(NC(=O)C2(C)CCN2C(=O)C2(c3ccc(Cl)cc3)CCC2)c1 (stereo not given)	x	5.0	26.9	x	x	x
COc1cc(-c2nnc(SCc3ccccc3Cl)o2)cc(OC)c1OC	17.9	5.1	36.5	28.2	-2.8	x
CCCCCNC(=O)C(C1CC1)n1c(=O)c(-c2ccccc2)nc2ccccc21 (stereo not given)	x	x	7.7	x	x	x
CC1(C)CC(=O)C(C=Nc2ccc(C(=O)c3ccccc3)cc2N=CC2=C(O)CC(C)(C)CC2=O)=C(O)C1	111.0*	103.4*	74.1*	119.7*	-17.8	114.5*	APJ antag conf=155.7*;EBI2 conf=93.1*;EBI2 ag=-5.7;bGal counter=82.6*
CC1=CC(C)(C)N2C(=O)C(=Nc3ccc(O)cc3)c3cccc1c32	48.9	48.4*	-32.9	9.9	-3.3	48.0*
COc1ccc(C(C)=O)cc1Cn1c(C)c(C(=O)NCCC#N)sc1=O	x	-4.5	-7.9	x	x	x
Cc1cccc(NC(=O)NNC(=O)CCc2ccccc2)c1	-4.5	5.3	9.8	11.0	0.8	x
CC(=O)OCCCNc1cc(Sc2ccc(C)cc2)c2nonc2c1[N+](=O)[O-]	70.1*	70.7*	85.3*	71.0*	-7.7	x	APJ antag conf=103.2*;EBI2 conf=45.4;EBI2 ag=-1.0;bGal counter=1.8
Cc1ccc(S(=O)(=O)N2[C@@H](c3cccc(Cl)c3)C(C(=O)OC(C)(C)C)=CC[C@H]2c2ccc(C(C)C)cc2)cc1	x	2.9	-5.7	x	x	x
COc1ccc([C@H]2CC(=O)C=C(c3cccc(OC(F)(F)F)c3)C2)cc1	10.6	7.4	6.6	-5.7	-0.6	x
Cc1cn([C@H]2C[C@H](O)[C@@H](/C=C/C(=O)NCCN3CCCCC3)O2)c(=O)[nH]c1=O	x	-2.4	-18.1	x	x	x
CCOc1cc(CNCCO)c(Cl)cc1OCC(=O)NCCc1ccccc1	-5.9	70.8*	7.9	-7.5	-1.1	12.9
